The source of these data is ChEMBL document CHEMBL3992565, “Discovery of [1,2,3]Triazolo[4,5-d]pyrimidine Derivatives as Novel LSD1 Inhibitors” (ACS Med Chem Lett, 2017).

Calls of active or inactive are those of the source. The rule behind the calls is not given here.

The species named for data set [1] is Homo sapiens. The data set is described as follows: Activity at histone lysine methyltransferase in human MGC803 cells assessed as effect on H3K9me2 level up to 4 uM after 5 days by Western blot method. It is filed as cell-based. In outline: (§1)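 MGC-803 gastric cancer cells, which overexpress LSD1, were treated at the indicated concentrations. Several histone methylation marks were then probed by Western blot. Each experiment was run independently at least three times.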
In general terms: Immunoblotting shows a protein as a band on a membrane.

Data set [2] is filed under the species Homo sapiens. Briefly: Activity at histone lysine methyltransferase in human MGC803 cells assessed as effect on H3K4me3 level up to 4 uM after 5 days by Western blot method. It is filed as cell-based. The method, boiled down: as §1
The species entered for data set [3] is Homo sapiens. Briefly: Activity at histone demethylase in human MGC803 cells assessed as effect on H3K9me1 level up to 4 uM after 5 days by Western blot method. The data set is classed as cell-based. The method, boiled down:
as §1

For data set [4], the target named is T1, MAO-A (Homo sapiens, UniProt P21397).
T1 sequence (P21397 whole entry): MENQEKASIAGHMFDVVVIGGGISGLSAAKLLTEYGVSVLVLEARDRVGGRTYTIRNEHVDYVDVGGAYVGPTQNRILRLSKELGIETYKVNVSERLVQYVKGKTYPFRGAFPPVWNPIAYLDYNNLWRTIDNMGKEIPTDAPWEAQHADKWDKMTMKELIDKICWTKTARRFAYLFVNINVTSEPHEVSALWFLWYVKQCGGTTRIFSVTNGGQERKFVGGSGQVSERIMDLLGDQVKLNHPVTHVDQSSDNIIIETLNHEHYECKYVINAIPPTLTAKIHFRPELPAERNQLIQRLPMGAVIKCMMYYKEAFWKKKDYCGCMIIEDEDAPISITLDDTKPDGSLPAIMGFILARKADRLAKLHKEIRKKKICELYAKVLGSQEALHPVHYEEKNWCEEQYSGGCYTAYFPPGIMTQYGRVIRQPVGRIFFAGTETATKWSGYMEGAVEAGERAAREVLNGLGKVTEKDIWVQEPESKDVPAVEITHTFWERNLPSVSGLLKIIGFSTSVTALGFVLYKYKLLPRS
The data set is described as follows: Inhibition of MAO-A (unknown origin) at 1 uM using luciferin-derived luminogenic substrate by MAO-Glo assay relative to control. To be noted: MAO-A enzyme (unknown origin), probe luciferin-derived luminogenic substrate.

Data set [5] relates to MGC-803. The data set is described as follows: Effect on LSD1 expression in human MGC803 cells up to 4 uM after 5 days by DAPI staining based immunofluorescence assay. The note with it: mgc-803, 120 h. It is filed as cell-based. In outline:
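MGC-803 cells were seeded in 96-well plates and treated for 5 days at the indicated concentrations. LSD1 was stained by immunofluorescence, with DAPI used for cell counting. Each well was scored over 12 fields by high content analysis. Data are mean ± SD from at least three experiments.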

Data set [6] is filed under the species Homo sapiens. The data set is described as follows: Activity at histone demethylase in human MGC803 cells assessed as effect on H3K4me3 level up to 4 uM after 5 days by Western blot method. It is filed as cell-based. The method, boiled down:
as §1

For data set [7], the system named is MGC-803. Briefly: Antimigratory activity against human MGC803 cells assessed as decrease in N-cadherin level at 0.5 to 2 uM after 24 hrs by Western blot method. It is filed as functional, cell-based. The method, boiled down: (§2)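 MGC-803 cells were exposed for 24 h to three low concentrations. E-cadherin (epithelial marker) and N-cadherin (mesenchymal marker) were then probed by Western blot. Data are mean ± SD from at least three experiments.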

The species named for data set [8] is Homo sapiens. The data set is described as follows: Activity at histone lysine methyltransferase in human MGC803 cells assessed as effect on H3K9me1 level up to 4 uM after 5 days by Western blot method. The data set is classed as cell-based. In outline: as §1
For data set [9], the target named is T2, MAO-B (Homo sapiens, UniProt P27338).
T2 sequence (P27338 whole entry): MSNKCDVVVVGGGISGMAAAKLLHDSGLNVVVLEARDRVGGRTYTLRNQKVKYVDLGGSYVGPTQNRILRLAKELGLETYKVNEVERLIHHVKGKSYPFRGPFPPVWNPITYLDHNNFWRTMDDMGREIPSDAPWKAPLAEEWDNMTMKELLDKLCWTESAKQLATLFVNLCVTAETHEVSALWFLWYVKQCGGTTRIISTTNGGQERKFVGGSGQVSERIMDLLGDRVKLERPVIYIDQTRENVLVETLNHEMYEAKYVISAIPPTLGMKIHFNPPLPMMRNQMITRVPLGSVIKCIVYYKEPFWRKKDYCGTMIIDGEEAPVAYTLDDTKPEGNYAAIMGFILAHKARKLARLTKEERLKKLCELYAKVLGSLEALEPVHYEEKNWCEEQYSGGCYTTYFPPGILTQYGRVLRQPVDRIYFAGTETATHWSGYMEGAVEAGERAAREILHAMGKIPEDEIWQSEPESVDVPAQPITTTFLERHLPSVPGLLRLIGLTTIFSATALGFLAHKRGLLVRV
Briefly: Inhibition of MAO-B (unknown origin) at 10 uM using luciferin-derived luminogenic substrate by MAO-Glo assay relative to control. To be noted: MAO-B enzyme (unknown origin), probe luciferin-derived luminogenic substrate.

Data set [10] is filed under the species Homo sapiens. The data set is described as follows: Activity at histone demethylase in human MGC803 cells assessed as effect on H3K9me2 level up to 4 uM after 5 days by Western blot method. The data set is classed as cell-based. The method, boiled down: as §1
The target of data set [11] is T1, MAO-A. Briefly: Inhibition of MAO-A (unknown origin) at 10 uM using luciferin-derived luminogenic substrate by MAO-Glo assay relative to control. The note with it: MAO-A enzyme (unknown origin), probe luciferin-derived luminogenic substrate.
Data set [12] has as its system MGC-803. Briefly: Antiproliferative activity against human MGC803 cells after 5 days by MTT assay. To be noted: MGC-803, 120 h. On the technique in general: Tetrazolium dyes change colour on reduction, which living cells bring about.
Data set [13] deals with MGC-803. The data set is described as follows: Antimigratory activity against human MGC803 cells at lower concentration after 24 hrs by Hoechst 33258 staining based transwell assay. The data set is classed as functional, cell-based. The method, boiled down:
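Migration was measured by transwell assay read by high content analysis. MGC-803 cells were treated for 24 h at three low concentrations. Data are mean ± SD from at least three independent experiments, with significance at p < 0.01.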

The subject of data set [14] is MGC-803. Briefly: Antimigratory activity against human MGC803 cells assessed as accumulation of E-cadherin at 0.5 to 2 uM after 24 hrs by Western blot method. It is filed as functional, cell-based. In outline: as §2
For data set [15], the target named is T2, MAO-B. The data set is described as follows: Inhibition of MAO-B (unknown origin) at 1 uM using luciferin-derived luminogenic substrate by MAO-Glo assay relative to control. To be noted: MAO-B enzyme (unknown origin), probe luciferin-derived luminogenic substrate.
Data set [16] deals with T3, Lysine-specific histone demethylase 1A (Homo sapiens, UniProt O60341). Briefly: Inhibition of full length recombinant LSD1 (unknown origin) expressed in Escherichia coli […] using H3K4me2 as substrate by fluorescence assay.
Data set [17] concerns the target T3, Lysine-specific histone demethylase 1A. The note with it: 600 uM.

Turning to `c1ccc(CSc2nc(Sc3ccccn3)c3nnn(Cc4ccccc4)c3n2)cc1`, the outcome in the data set listed under Homo sapiens [1], in the data set filed under Homo sapiens [2], in the data set listed under Homo sapiens [3], in the data set filed under Homo sapiens [6], in the data set listed under Homo sapiens [8] and in the data set filed under Homo sapiens [10] was inactive. The inhibition at 1 µM was determined as 34% against MAO-A [4] and 11% against MAO-B [15]. In addition, in the data set on MGC-803 [5], the Activity result is recorded as “Non-Toxic”. For the same compound, the result in the data set on MGC-803 [7], in the data set on MGC-803 [13] and in the data set with MGC-803 [14] was Active. The inhibition at 10 µM at MAO-B [9] came out at 39%; against MAO-A [11], 59%. In the data set with MGC-803 [12], this compound came in with an IC50 of 7.64 µM.

Take `O=C(O)c1ccc(CN2CCC(CN[C@@H]3C[C@H]3c3ccccc3)CC2)cc1` [GSK2879552]: the figures for the IC50 (in [16]; with MGC-803 [12]) were 0.041 µM and above 125 µM, respectively. The inhibition result in [17] is “inactive”.

In general, inhibition refers to the drop in the measured response relative to a control, in per cent. For orientation: IC50 means the concentration that gives 50% inhibition.
